Screening data: PubChem, Broad Institute
E-sel inducer = induces E-selectin expression in human endothelial cells; HUVEC E-selectin immunofluorescence imaging; normalized: neutral wells 0, TNF-alpha wells 100; 260,000 tested, 0.37% active; activation, % at 7.58 µM; AID 686992;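 active = mean E-selectin-positive cell signal at least 10% of the positive control, reached in at least 60% of replicates, without over 20% cell loss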
Target sequence (P16581 whole entry, looked up): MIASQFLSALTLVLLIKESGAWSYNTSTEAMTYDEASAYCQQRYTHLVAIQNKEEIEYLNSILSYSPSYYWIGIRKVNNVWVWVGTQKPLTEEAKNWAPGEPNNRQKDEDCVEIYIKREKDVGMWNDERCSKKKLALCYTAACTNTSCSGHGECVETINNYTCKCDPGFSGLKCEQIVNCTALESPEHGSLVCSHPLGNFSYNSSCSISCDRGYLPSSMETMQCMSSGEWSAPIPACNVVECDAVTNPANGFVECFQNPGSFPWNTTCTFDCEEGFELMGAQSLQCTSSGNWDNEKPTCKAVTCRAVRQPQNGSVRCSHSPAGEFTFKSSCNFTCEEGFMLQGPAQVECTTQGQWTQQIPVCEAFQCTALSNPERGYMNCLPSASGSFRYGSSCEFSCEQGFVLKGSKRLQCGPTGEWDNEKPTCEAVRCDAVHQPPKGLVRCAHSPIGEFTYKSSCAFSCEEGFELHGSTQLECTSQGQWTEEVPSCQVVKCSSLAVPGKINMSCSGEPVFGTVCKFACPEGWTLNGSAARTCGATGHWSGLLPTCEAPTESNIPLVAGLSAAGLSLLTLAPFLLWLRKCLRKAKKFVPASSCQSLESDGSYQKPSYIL
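assay system = HUVEC, human umbilical vein endothelial cells | input = 3,000 HUVEC seeded per well | medium = EGM-2 growth medium on 0.1% gelatin-coated wells | dosing = one compound dose added by pin transfer | signal = immunofluorescence imaging | read-out basis = % PE-positive cells | control set = TNF-alpha, DMSO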
* hit, by the source's call. The sample as a whole holds a higher share of hits than the screen did.

SMILES | E-sel inducer
O=S(=O)(NCc1csc(-c2cccs2)n1)c1ccc(Cl)cc1 | 52.0*
Cc1noc(C)c1S(=O)(=O)Nc1ccc2c(c1)CC(=O)N([C@@H](C)CO)C[C@@H](C)[C@@H](CN(C)C(=O)Nc1cccc3ccccc13)O2 | -8.0
COc1ccc(-c2ccc([C@@H]3[C@@H](CO)N4C(=O)CN(C(=O)Cc5ccccn5)C[C@@H]34)cc2)cc1 | -0.3
C[C@@H]1CN([C@H](C)CO)C(=O)Cc2cc(NC(=O)C3CCCCC3)ccc2O[C@@H]1CN(C)Cc1ccc(Cl)c(Cl)c1 | 0.8
C[C@@H]1CN([C@H](C)CO)C(=O)c2cc(C#Cc3cccnc3)cnc2O[C@H]1CN(C)C | 0.2
O=C(NCCCNC(=O)c1cnccn1)c1ccc(Cl)cc1 | -0.1
COc1ccccc1Nc1ncccc1[N+](=O)[O-] | 3.4
C[C@@H]1CN([C@H](C)CO)C(=O)c2cc(NC(=O)c3ccncc3)ccc2O[C@H]1CN(C)Cc1ccncc1 | 0.4
COC(=O)C[C@@H]1C[C@@H]2c3cc(NC(=O)Nc4ccc(OC)cc4)ccc3O[C@@H]2[C@H](CO)O1 | 1.2
COc1ccc(S(=O)(=O)Nc2ccc3c(c2)C(=O)N([C@@H](C)CO)C[C@H](C)[C@H](CN(C)C(=O)CCC(F)(F)F)OCCCC[C@@H](C)O3)cc1 | -0.3
CC(C)NC(=O)NCC[C@H]1CC[C@@H](NS(=O)(=O)c2ccc(-c3ccccc3)cc2)[C@H](CO)O1 | 0.2
CN1[C@@H]2Cn3c(ccc(C4=CCCCC4)c3=O)[C@H]1[C@@H](C(=O)NCc1cc(F)cc(F)c1)[C@@H]2CO | -0.3
O=C(Nc1cccc(F)c1)N[C@H]1CC[C@H](CCn2cc(Cc3ccccc3)nn2)O[C@H]1CO | 0.0
C[C@H](CO)N1C[C@H](C)[C@H](CN(C)CC2CCCCC2)Oc2c(NS(=O)(=O)c3ccc(Cl)cc3)cccc2C1=O | -2.6
C[C@H]1CN([C@@H](C)CO)C(=O)Cc2cc(NC(=O)C3CCCCC3)ccc2O[C@@H]1CN(C)S(C)(=O)=O | -12.7
COc1ccc(S(=O)(=O)N(C)C[C@H]2OCCCC[C@H](C)Oc3ccc(N(C)C)cc3C(=O)N([C@@H](C)CO)C[C@H]2C)cc1 | 0.1
C[C@H]1CCCCO[C@H](CN(C)S(=O)(=O)c2cccs2)[C@@H](C)CN([C@@H](C)CO)C(=O)c2cc(NC(=O)Cc3ccccc3)ccc2O1 | 0.1
COc1ccc(S(=O)(=O)NCc2csc(-c3cccnc3)n2)cc1 | 2.8
COc1cc(OC)cc(N(C(=O)c2snc(C(N)=O)c2N)C(C(=O)NCC2CCCO2)c2ccc(C)o2)c1 (configuration not stated) | 44.1*
C[C@@H]1CN([C@@H](C)CO)C(=O)c2cccc(NS(=O)(=O)c3cn(C)cn3)c2O[C@H]1CN(C)C(=O)Nc1ccc2c(c1)OCO2 | 283.4*
COc1ccc(-c2nc(N)nc(C)c2-c2ccc(Cl)cc2)c(O)c1 | 59.3*
COc1ccc(S(=O)(=O)Nc2ccc3c(c2)C(=O)N([C@H](C)CO)C[C@@H](C)[C@H](CN(C)C(=O)CCC(F)(F)F)OCCCC[C@@H](C)O3)cc1 | 0.2
C[C@@H]1CN([C@H](C)CO)C(=O)Cc2cc(NC(=O)Nc3ccc(F)cc3)ccc2O[C@@H]1CN(C)S(=O)(=O)c1ccc(Cl)cc1 | 34.7*
Cc1cccc2sc(NNC(=O)C3COc4ccccc4O3)nc12 (configuration not stated) | -0.1
COc1ccccc1S(=O)(=O)N1CC[C@@H]2[C@@H](CO)Nc3ccc(Br)cc3[C@@H]21 | 0.7
SMILES | E-sel inducer
C[C@H](CO)N1C[C@H](C)[C@@H](CN(C)C(=O)Nc2ccc3c(c2)OCO3)Oc2c(NS(=O)(=O)c3cn(C)cn3)cccc2C1=O | -8.6
C[C@@H]1CN([C@@H](C)CO)C(=O)Cc2cc(NC(=O)Nc3ccc(F)cc3)ccc2O[C@H]1CN(C)S(=O)(=O)c1ccc(Cl)cc1 | -14.4
C[C@H]1CN([C@@H](C)CO)C(=O)c2cccc(NS(=O)(=O)c3cn(C)cn3)c2O[C@@H]1CN(C)Cc1ccc(Cl)c(Cl)c1 | -12.7
C[C@@H]1CN([C@@H](C)CO)C(=O)c2cc(C#CCc3ccccc3)cnc2O[C@@H]1CN(C)CC1CC1 | 0.1
O=C(CCN1C(=O)/C(=C/c2cccs2)SC1=S)Nc1ccccc1O | 29.8*
Cc1ccc(C(=O)Nc2cc(S(=O)(=O)N3CCOCC3)ccc2N2CCCC2)cc1 | 0.8
CN(C)c1ccc(/C=C/c2ccc3c4ccccc4ccc3[n+]2-c2ccccc2)cc1 | 217.5*
O=C(COC(=O)c1ccccc1)Nc1ccc2[nH]c(=O)[nH]c2c1 | 1.3
CC(=O)N(C)C[C@@H]1Oc2ncc(-c3cccnc3)cc2C(=O)N([C@@H](C)CO)C[C@H]1C | -0.4
C[C@H]1CN([C@@H](C)CO)C(=O)Cc2cc(NS(=O)(=O)c3ccc(F)cc3)ccc2O[C@@H]1CN(C)S(=O)(=O)c1ccc(F)cc1 | -0.3
O=C(NCC(F)(F)F)[C@@H]1[C@@H](CO)[C@@H]2Cn3c(ccc(-c4cccnc4)c3=O)[C@H]1N2Cc1ccccc1 | -0.1
C[C@@H]1CN([C@H](C)CO)C(=O)Cc2cc(NC(=O)CCC(F)(F)F)ccc2O[C@H]1CN(C)C(=O)Nc1ccc(F)cc1 | 3.4
CCOC(=O)Cn1cc(/C=C(\C#N)C(=O)N2CCOCC2)c2ccccc21 | -2.4
O=C(C[C@@H]1CC[C@H](NC(=O)c2ccccc2)[C@H](CO)O1)NCc1ccncn1 | -0.2
C[C@@H]1CN([C@H](C)CO)C(=O)c2cc(NC(=O)C3CCCCC3)ccc2O[C@@H]1CN(C)C(=O)Nc1ccc2c(c1)OCO2 | -5.3
COc1ccc(S(=O)(=O)Nc2ccc3c(c2)C(=O)N([C@@H](C)CO)C[C@@H](C)[C@@H](CN(C)S(=O)(=O)c2ccc(C)cc2)O3)cc1 | -0.5
CC1CC(C)CN(C(=O)c2nn(C)c3c2CS(=O)(=O)c2ccccc2-3)C1 (configuration not stated) | 94.9*
Cc1ccc(S(=O)(=O)Nc2ccc3c(c2)C(=O)N([C@H](C)CO)C[C@@H](C)[C@@H](CN(C)C(=O)Nc2cccc4ccccc24)OCCCC[C@@H](C)O3)cc1 | -0.1
O=C(COc1ccc(Cl)cc1)NCCCNC(=O)c1cnccn1 | 34.1*
CN(C)c1ccc(/C=C/c2nc3ccccc3c(=O)[nH]2)cc1 | -0.1
Cc1ccc(C(=O)NNC(=O)CSc2nnc(CNc3ccc(F)cc3)n2C)cc1 | 236.3*
CC(C)NC(=O)N(C)C[C@H]1Oc2ccc(NC(=O)CCN3CCOCC3)cc2C(=O)N([C@H](C)CO)C[C@@H]1C | 43.2*
CC(C)NC(=O)N(C)C[C@H]1Oc2ccc(NC(=O)CCC(F)(F)F)cc2CC(=O)N([C@@H](C)CO)C[C@H]1C | 54.6*
C[C@H](CO)N1C[C@H](C)[C@H](CN(C)S(C)(=O)=O)Oc2ccc(NC(=O)C3CCCCC3)cc2CC1=O | -5.7
COc1ccc(NC(=O)N(C)C[C@@H]2OCCCC[C@@H](C)Oc3ccc(NC(=O)Nc4cccc5ccccc45)cc3C(=O)N([C@@H](C)CO)C[C@H]2C)cc1 | -0.2
SMILES | E-sel inducer
O=C1Nc2ccccc2C1Cc1ccc(OC(F)(F)F)cc1 (configuration not stated) | 0.1
C[C@@H]1CN([C@@H](C)CO)C(=O)c2cc(NS(=O)(=O)c3cccs3)ccc2O[C@H]1CN(C)C(=O)Nc1ccc2c(c1)OCO2 | 284.1*
COc1ccc(S(=O)(=O)Nc2ccc3c(c2)C(=O)N([C@H](C)CO)C[C@@H](C)[C@@H](CN(C)Cc2ccccc2)OCCCC[C@@H](C)O3)cc1 | -0.2
COc1ccc(NC(=O)Nc2ccc3c(c2)C(=O)N([C@@H](C)CO)C[C@@H](C)[C@H](CN(C)C(=O)NC2CCCCC2)OCCCC[C@@H](C)O3)cc1 | -0.2
Cc1ccc(S(=O)(=O)N(C)C[C@H]2Oc3c(NC(=O)c4cc(C)nn4C)cccc3C(=O)N([C@H](C)CO)C[C@@H]2C)cc1 | 0.0
CCOC(=O)Cn1cc(/C=C(/C#N)C(=O)NC(C)C)c2ccccc21 | 83.1*
CN(C)c1ccc(/C=C/c2nc3ccccc3c(=O)n2CCO)cc1 | 1.5
Cc1ccc(S(=O)(=O)N[C@H]2CC[C@H](CC(=O)NC3CCCCC3)O[C@H]2CO)cc1 | -0.1
O=C(CN1CCCCC1)N=Nc1c(O)[nH]c2ccccc12 | 1.7
C[C@H]1CN([C@@H](C)CO)C(=O)Cc2cc(NS(=O)(=O)c3ccc(Cl)cc3)ccc2O[C@@H]1CN(C)S(=O)(=O)c1ccc(F)cc1 | 0.1
C[C@@H]1CCCCO[C@@H](CN(C)C(=O)C2CCCCC2)[C@H](C)CN([C@@H](C)CO)C(=O)c2cc(NC(=O)CCCN(C)C)ccc2O1 | 0.4
C[C@@H]1CN([C@@H](C)CO)C(=O)c2cc(NS(=O)(=O)c3cn(C)cn3)ccc2O[C@@H](C)CCCCO[C@@H]1CN(C)Cc1ccccc1 | 1.4
C[C@@H]1CN([C@@H](C)CO)C(=O)Cc2cc(NC(=O)C3CCCCC3)ccc2O[C@H]1CN(C)C(=O)NC1CCCCC1 | 9.7
CCCNC(=O)[C@@H]1[C@@H](CO)[C@@H]2Cn3c(ccc(C4=CCCC4)c3=O)[C@H]1N2S(C)(=O)=O | 0.9
